Experimental data published in ChEMBL document CHEMBL1151756, “Design, synthesis, and biological evaluation of N-carboxyphenylpyrrole derivatives as potent HIV fusion inhibitors targeting gp41” (J Med Chem, 2008).
Active and inactive are the calls of the source. The calls are words filed in the database; no cut-off is given here.

Tests used:
[1] = Inhibition of HIV1 3B gp41 six-helix bundle formation after 30 mins by sandwich ELISA
[2] = Selectivity index, ratio of CC50 for human MT2 cells to EC50 for HIV1 3B; assay type: toxicity, cell-based; details: read-out: Ratio CC50/EC50
[3] = tested on: Human immunodeficiency virus 1; assay: Antiviral activity against HIV1 3B in human MT2 cells assessed as inhibition of p24 antigen level after 4 days by ELISA; assay type: functional, organism-based; details: Human immunodeficiency virus 1, 3B, MT2, 96 h
Procedure, shortened: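 Medium then replaced without compound. Day 4 post-infection, supernatants lysed with 5% Triton X-100; p24 measured by sandwich ELISA with HIVIG capture, anti-p24 mAb, TMB, A450, and a recombinant p24 standard curve. Triplicates; EC50 calculated from percent inhibition.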

[4] = tested on: MT2; assay: Cytotoxicity against human MT2 cells after 4 days by XTT assay; assay type: cell-based; details: mt2, 96 h
Procedure, shortened: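 XTT assay: MT-2 cells (5 × 10⁵/mL) incubated with compound at graded concentrations at 37 °C for 4 days. XTT (1 mg/mL) containing 0.02 μM PMS then added, and A450 read after 4 h. CC50 calculated.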

[5] = tested on: Human immunodeficiency virus 1; assay: Antiviral activity against HIV1 3B in human MT2 cells assessed as reduction of virus-induced cytopathogenicity; assay type: functional, organism-based

## COC(=O)c1ccc(-c2noc(CSC#N)n2)cc1
[1]
  IC50: 171 µM
[2]
  selectivity ratio: 3.99
[3]
  EC50: 11 µM
[4]
  CC50: 43.7 µM

## O=C(O)c1ccc(-n2cccc2)cc1O
[1]
  IC50: 70.8 µM
[2]
  selectivity ratio: 5.42
[3]
  EC50: 81.7 µM
[4]
  CC50: 443 µM

## O=C(O)c1ccc(N2C(=O)C=CC2=O)cc1O
[1]
  IC50: > 1000 µM
[3]
  EC50: > 400 µM
[4]
  CC50: > 400 µM

## COc1ccc(N2C(=O)CSC2=S)cc1
[1]
  IC50: > 1000 µM
[2]
  selectivity ratio: 1.41
[3]
  EC50: 63.4 µM
[4]
  CC50: 89.6 µM

## O=C(O)c1ccc(-c2noc(CCl)n2)cc1
[1]
  IC50: > 420 µM
[2]
  selectivity ratio: 16.4
[3]
  EC50: 3.91 µM
[4]
  CC50: 64 µM

## Cc1ccc(C)n1-c1ccc(Cl)c(C(=O)O)c1
[1]
  IC50: 78.7 µM
[2]
  selectivity ratio: 139
[3]
  EC50: 1.52 µM
[4]
  CC50: 211 µM

## O=C(O)c1cccc(-c2noc(C(F)(F)F)n2)c1
[1]
  IC50: > 1000 µM
[3]
  EC50: > 400 µM
[4]
  CC50: > 400 µM

## COC(=O)c1ccc(-n2c(C)ccc2C)cc1O
[1]
  IC50: 287 µM
[2]
  selectivity ratio: 1.5
[3]
  EC50: 59.1 µM
[4]
  CC50: 88.9 µM

## Cc1ccc(C)n1-c1cccc(C(=O)O)c1
[1]
  IC50: 42.2 µM
[2]
  selectivity ratio: 7.49
[3]
  EC50: 11.8 µM
[4]
  CC50: 88.4 µM

## O=C(O)c1cc(N2C(=O)CSC2=S)ccc1O
[1]
  IC50: > 1000 µM
[2]
  selectivity ratio: 0.92
[3]
  EC50: 166 µM
[4]
  CC50: 152 µM

## O=C(O)Cc1ccc(-n2cccc2)cc1
[3]
  EC50: 371 µM

## c1cc(-c2nnn[nH]2)cc(-n2cccc2)c1
[1]
  IC50: 226 µM
[2]
  selectivity ratio: 10.6
[3]
  EC50: 41 µM
[4]
  CC50: 436 µM

## Cc1ccc(C)n1-c1ccc(S(N)(=O)=O)cc1
[1]
  IC50: 182 µM
[2]
  selectivity ratio: 1.18
[3]
  EC50: 99.1 µM
[4]
  CC50: 117 µM

## N#CSCc1nc(-c2ccc(C(=O)O)cc2)no1
[1]
  IC50: 178 µM
[2]
  selectivity ratio: 5.64
[3]
  EC50: 68 µM
[4]
  CC50: 383 µM

## COC(=O)c1ccc(-c2noc(CBr)n2)cc1
[1]
  IC50: > 337 µM
[2]
  selectivity ratio: 0.37
[3]
  EC50: 88 µM
[4]
  CC50: 32.7 µM

## O=C(O)c1ccc(-c2noc(C(F)(F)F)n2)cc1
[1]
  IC50: 224 µM
[2]
  selectivity ratio: 26.9
[3]
  EC50: 3.06 µM
[4]
  CC50: 82.2 µM

## COC(=O)c1ccc(-c2noc(CCl)n2)cc1
[1]
  IC50: > 395 µM
[2]
  selectivity ratio: 0.34
[3]
  EC50: 41.4 µM
[4]
  CC50: 14.2 µM

## Cc1ccc(C)n1-c1ccc(Cl)cc1C(=O)O
[1]
  IC50: 60.3 µM
[3]
  EC50: 8.56 µM

## CCOC(=O)c1ccc(-c2noc(CO)n2)cc1
[1]
  IC50: 178 µM
[2]
  selectivity ratio: 1.03
[3]
  EC50: 373 µM
[4]
  CC50: 385 µM

## O=C(O)c1ccc(-n2cccc2)cc1
[1]
  IC50: 129 µM
[3]
  EC50: 69.2 µM

## O=C(O)c1cc(N2C(=O)CSC2=S)ccc1Cl
[1]
  IC50: > 1000 µM
[2]
  selectivity ratio: 0.87
[3]
  EC50: 179 µM
[4]
  CC50: 155 µM

## O=C(O)c1cc(-n2cccc2)ccc1O
[1]
  IC50: 48.7 µM
[3]
  EC50: 9.66 µM

## Cc1ccc(C)n1-c1ccc(O)c(C(=O)O)c1
[1]
  IC50: 37.4 µM
[3]
  EC50: 0.69 µM
[4]
  CC50: 133 µM
[5]
  Activity: Active

## COC(=O)c1ccc(N2C(=O)C=CC2=O)cc1O
[1]
  IC50: 101 µM
[2]
  selectivity ratio: 1.68
[3]
  EC50: 39.4 µM
[4]
  CC50: 66.2 µM

## O=C(O)c1cccc(-c2noc(CCl)n2)c1
[1]
  IC50: 346 µM
[2]
  selectivity ratio: 1.12
[3]
  EC50: 57.7 µM
[4]
  CC50: 64.9 µM

## O=C(O)c1ccc(N2C(=O)C=CC2=O)cc1
[1]
  IC50: > 1000 µM
[2]
  selectivity ratio: > 1.95
[3]
  EC50: 205 µM
[4]
  CC50: > 400 µM

## COC(=O)c1ccc(-n2cccc2)cc1O
[2]
  selectivity ratio: 10.7
[3]
  EC50: 35.4 µM
[4]
  CC50: 379 µM

## O=C(O)c1ccc(Cn2cccc2)cc1
[1]
  IC50: 157 µM
[3]
  EC50: 63.9 µM

## O=C1CSC(=S)N1c1cccc(C(F)(F)F)c1
[1]
  IC50: > 1000 µM
[2]
  selectivity ratio: 0.74
[3]
  EC50: 116 µM
[4]
  CC50: 85.4 µM

## Cc1ccc(C)n1-c1cccc(-c2nnn[nH]2)c1
[1]
  IC50: 25.6 µM
[2]
  selectivity ratio: 32.4
[3]
  EC50: 7.7 µM
[4]
  CC50: 249 µM

## O=C(O)c1ccc(-c2noc(CO)n2)cc1
[1]
  IC50: 26.4 µM
[2]
  selectivity ratio: 2.98
[3]
  EC50: 153 µM
[4]
  CC50: 455 µM

## Cc1ccc(C)n1-c1ccc(C(=O)O)cc1
[1]
  IC50: 189 µM
[2]
  selectivity ratio: 0.78
[3]
  EC50: 174 µM
[4]
  CC50: 136 µM

## Cc1ccc(C)n1-c1ccc(CC(=O)O)cc1
[1]
  IC50: 225 µM
[2]
  selectivity ratio: 97.1
[3]
  EC50: 2.1 µM
[4]
  CC50: 204 µM

## O=C(O)c1cccc(-n2cccc2)c1
[1]
  IC50: 211 µM
[2]
  selectivity ratio: 6.74
[3]
  EC50: 44.8 µM
[4]
  CC50: 302 µM

## O=C(O)c1cccc(N2C(=O)CSC2=S)c1
[1]
  IC50: > 1000 µM
[2]
  selectivity ratio: 0.81
[3]
  EC50: 204 µM
[4]
  CC50: 165 µM

## Nc1nnc(-c2ccc(C(=O)O)cc2)s1
[1]
  IC50: > 1000 µM
[3]
  EC50: > 400 µM
[4]
  CC50: > 400 µM

## O=C(O)c1ccc(N2C(=O)CSC2=S)cc1
[1]
  IC50: > 1000 µM
[2]
  selectivity ratio: 0.56
[3]
  EC50: 258 µM
[4]
  CC50: 143 µM

## O=C1CSC(=S)N1c1ccc(O)cc1
[1]
  IC50: > 1000 µM
[2]
  selectivity ratio: 2.38
[3]
  EC50: 35.7 µM
[4]
  CC50: 84.9 µM

## O=C(O)c1ccc(-c2noc(CBr)n2)cc1
[1]
  IC50: > 353 µM
[2]
  selectivity ratio: 0.64
[3]
  EC50: 127 µM
[4]
  CC50: 81.9 µM

## O=C(O)c1cc(-n2cccc2)ccc1Cl
[1]
  IC50: 58.7 µM
[4]
  CC50: 336 µM
